pEC50, pIC50: −log10 of the molar value. Active and inactive are the calls of the source. The calls are words filed in the database; no cut-off is given here.
Key:
[1] = target: T1, Histone acetyltransferase p300 (Homo sapiens, UniProt Q09472); experiment: Inhibition of human p300 HAT domain (1195 to 1673 residues) using histone H3 peptide and acetyl-coA as substrates preincubated for 10 mins followed by substrate addition and measured after 30 mins by beckman scintillation counting analysis
In short: (§1)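 Radiometric HAT assay. Enzyme at 10 nM was preincubated with graded compound for 10 min at 25 °C in 50 mM phosphate pH 7.0 with 0.01% Brij-35. Reaction started with H3 (1-21) peptide (20 μM) plus Ac-CoA (1 μM ³H-Ac-CoA + 19 μM unlabelled) and run 30 min at 25 °C. Stopped with formic acid, spotted on P81 paper, washed with NaHCO₃ and scintillation counted. IC₅₀ from sigmoidal fit, mean of ≥3 experiments.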

Kasumi 1 [2] = experiment: Inhibition of histone H3 acetylation at lysine 27 residue in human Kasumi 1 cells incubated for 12 hrs by Western blot analysis; format: functional, cell-based; conditions: dose 5-10 µM, DDE = dose-dependent effect
In short: (§2)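 Kasumi-1 cells (10⁶ per well) exposed to a range of compound concentrations for 12 h. Total histones extracted and 2 μg protein resolved by SDS-PAGE, then transferred to PVDF. Blots probed with antibodies to H3K9Ac, H3K18Ac, H3K27Ac and total H3, with anti-rabbit IgG secondary.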

Kasumi 1 [3] = experiment: Inhibition of histone H3 acetylation at lysine 9 residue in human Kasumi 1 cells incubated for 12 hrs by Western blot analysis; format: functional, cell-based; conditions: dose 5-10 µM, DDE = dose-dependent effect; in short: as §2
[4] = target: T1, Histone acetyltransferase p300; experiment: Inhibition of human p300 HAT domain (1195 to 1673 residues) at 10 uM using histone H3 peptide and acetyl-coA as substrates preincubated for 10 mins followed by substrate addition and measured after 30 mins by beckman scintillation counting analysis relative to control; conditions: time 40.0 min
In short: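 Single-concentration screen at 10 μM in the radiometric p300 HAT domain assay: enzyme 10 nM, pH 7.0 phosphate/Brij-35, 10 min preincubation, then H3(1-21) peptide 20 μM plus ³H/unlabelled Ac-CoA (20 μM total), 30 min at 25 °C. Filter-bound ³H-acetylated peptide was counted, and the value is given as % inhibition.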

MV4-11 = experiment: Antiproliferative activity against human MV4-11 cells assessed as reduction in cell growth incubated for 5 days by XTT assay; format: functional, cell-based; conditions: MV4-11, 120 h
In short: (§3)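 Blood cancer cells were plated at 10⁶ per well in RPMI-1640 with 20% FBS and penicillin/streptomycin and grown with increasing compound concentrations at 37 °C, 5% CO₂. Viability was measured by XTT, and EC50 was calculated from dose-response curves.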

MOLM-13 [5] = experiment: Antiproliferative activity against human MOLM-13 cells assessed as reduction in cell growth incubated for 5 days by XTT assay; format: functional, cell-based; conditions: MOLM-13, 120 h; in short: as §3
[6] = Antiproliferative activity against human MDA-Panc-28 cells assessed as reduction in cell growth incubated for 5 days by XTT assay; format: functional, cell-based; conditions: MDA-Panc-28, 120 h
In short: (§4)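 Solid tumour cells were seeded at 10⁵ per well in DMEM with 10% FBS and penicillin/streptomycin and allowed to attach overnight. They were then exposed to increasing compound concentrations for 5 days. Viability was read by XTT, and EC50 came from dose-response curves.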

PANC-1 = experiment: Antiproliferative activity against human PANC-1 cells assessed as reduction in cell growth incubated for 5 days by XTT assay; format: functional, cell-based; conditions: PANC-1, 120 h; in short: as §4
MDA-MB-231 [7] = experiment: Antiproliferative activity against human MDA-MB-231 cells assessed as reduction in cell growth incubated for 5 days by XTT assay; format: functional, cell-based; conditions: MDA-MB-231, 120 h
PC-3 [8] = experiment: Antiproliferative activity against human PC-3 cells assessed as reduction in cell growth incubated for 5 days by XTT assay; format: functional, cell-based; conditions: PC-3, 120 h
MCF7 = experiment: Antiproliferative activity against human MCF7 cells assessed as reduction in cell growth incubated for 5 days by XTT assay; format: functional, cell-based; conditions: MCF7, 120 h; in short: as §4
LNCaP [9] = experiment: Antiproliferative activity against human LNCaP cells assessed as reduction in cell growth incubated for 5 days by XTT assay; format: functional, cell-based; conditions: 120 h; in short: as §4
RPMI-8226 [10] = experiment: Antiproliferative activity against human RPMI-8226 cells assessed as reduction in cell growth incubated for 5 days by XTT assay; format: functional, cell-based; conditions: RPMI-8226, 120 h; in short: as §3
MOLM-13 [11] = experiment: Antiproliferative activity against human MOLM-13 cells assessed as reduction in cell growth incubated for 3 to 5 days by CellTiter-Glo luminescent cell viability assay; format: functional, cell-based
LNCaP [12] = experiment: Antiproliferative activity against human LNCaP cells assessed as reduction in cell growth incubated for 3 to 5 days by CellTiter-Glo luminescent cell viability assay; format: functional, cell-based
RPMI-8226 [13] = experiment: Antiproliferative activity against human RPMI-8226 cells assessed as reduction in cell growth incubated for 3 to 5 days by CellTiter-Glo luminescent cell viability assay; format: functional, cell-based
MDA-MB-231 [14] = experiment: Antiproliferative activity against human MDA-MB-231 cells assessed as reduction in cell growth incubated for 3 to 5 days by CellTiter-Glo luminescent cell viability assay; format: functional, cell-based
PC-3 [15] = experiment: Antiproliferative activity against human PC-3 cells assessed as reduction in cell growth incubated for 3 to 5 days by CellTiter-Glo luminescent cell viability assay; format: functional, cell-based
[16] = target: T1, Histone acetyltransferase p300; experiment: Inhibition of biotinylated histone H4 peptide binding to His-tagged human p300 HAT domain (1195 to 1673 residues) assessed as reduction in alpha signal incubated for 1 hr by amplified luminescent proximity homogeneous assay
In short: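 AlphaScreen binding assay in PBS with 0.5% BSA: His6-tagged p300 HAT (125 nM) on nickel chelate acceptor beads and biotinylated H4 peptide (30 nM) on streptavidin donor beads, with a dilution series of compound. After 1 h, signal was read with excitation at 680 nm and emission at 570 nm, and IC50 came from a sigmoidal dose-response fit.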

Kasumi 1 [17] = experiment: Inhibition of histone H3 acetylation at lysine 18 residue in human Kasumi 1 cells incubated for 12 hrs by Western blot analysis; format: functional, cell-based; conditions: dose 5-10 µM, DDE = dose-dependent effect
In short: (§5)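 Kasumi-1 leukemia cells (10⁶ per well) were treated 12 h with a range of compound concentrations. Total histones were extracted, and 2 μg was resolved by SDS-PAGE and transferred to PVDF. Blots were probed for H3K9ac, H3K18ac, H3K27ac and total H3, with anti-rabbit IgG secondary.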

CREB-binding protein = CREB-binding protein (Homo sapiens, UniProt Q92793); experiment: Inhibition of human CBP-HAT domain using histone H3 peptide and acetyl-coA as substrates preincubated for 10 mins followed by substrate addition and measured after 30 mins by beckman scintillation counting analysis; in short: as §1
Kasumi 1 [18] = experiment: Inhibition of histone H3 acetylation at lysine 9 residue in human Kasumi 1 cells at 5 to 10 uM incubated for 12 hrs by Western blot analysis; format: functional, cell-based; conditions: dose 5-10 µM; in short: as §5
[19] = target: Histone acetyltransferase KAT6A (Homo sapiens, UniProt Q92794); experiment: Inhibition of human Myst3 using histone H3 peptide and acetyl-coA as substrates preincubated for 10 mins followed by substrate addition and measured after 30 mins by beckman scintillation counting analysis; in short: as §1
Kasumi 1 [20] = experiment: Inhibition of histone H3 acetylation at lysine 27 residue in human Kasumi 1 cells at 5 to 10 uM incubated for 12 hrs by Western blot analysis; format: functional, cell-based; conditions: dose 5-10 µM; in short: as §5
[21] = target: Histone acetyltransferase KAT2B (Homo sapiens, UniProt Q92831); experiment: Inhibition of human PCAF using histone H3 peptide and acetyl-coA as substrates preincubated for 10 mins followed by substrate addition and measured after 30 mins by beckman scintillation counting analysis; in short: as §1

T1 sequence (Q09472 whole entry, the tested form may be a part): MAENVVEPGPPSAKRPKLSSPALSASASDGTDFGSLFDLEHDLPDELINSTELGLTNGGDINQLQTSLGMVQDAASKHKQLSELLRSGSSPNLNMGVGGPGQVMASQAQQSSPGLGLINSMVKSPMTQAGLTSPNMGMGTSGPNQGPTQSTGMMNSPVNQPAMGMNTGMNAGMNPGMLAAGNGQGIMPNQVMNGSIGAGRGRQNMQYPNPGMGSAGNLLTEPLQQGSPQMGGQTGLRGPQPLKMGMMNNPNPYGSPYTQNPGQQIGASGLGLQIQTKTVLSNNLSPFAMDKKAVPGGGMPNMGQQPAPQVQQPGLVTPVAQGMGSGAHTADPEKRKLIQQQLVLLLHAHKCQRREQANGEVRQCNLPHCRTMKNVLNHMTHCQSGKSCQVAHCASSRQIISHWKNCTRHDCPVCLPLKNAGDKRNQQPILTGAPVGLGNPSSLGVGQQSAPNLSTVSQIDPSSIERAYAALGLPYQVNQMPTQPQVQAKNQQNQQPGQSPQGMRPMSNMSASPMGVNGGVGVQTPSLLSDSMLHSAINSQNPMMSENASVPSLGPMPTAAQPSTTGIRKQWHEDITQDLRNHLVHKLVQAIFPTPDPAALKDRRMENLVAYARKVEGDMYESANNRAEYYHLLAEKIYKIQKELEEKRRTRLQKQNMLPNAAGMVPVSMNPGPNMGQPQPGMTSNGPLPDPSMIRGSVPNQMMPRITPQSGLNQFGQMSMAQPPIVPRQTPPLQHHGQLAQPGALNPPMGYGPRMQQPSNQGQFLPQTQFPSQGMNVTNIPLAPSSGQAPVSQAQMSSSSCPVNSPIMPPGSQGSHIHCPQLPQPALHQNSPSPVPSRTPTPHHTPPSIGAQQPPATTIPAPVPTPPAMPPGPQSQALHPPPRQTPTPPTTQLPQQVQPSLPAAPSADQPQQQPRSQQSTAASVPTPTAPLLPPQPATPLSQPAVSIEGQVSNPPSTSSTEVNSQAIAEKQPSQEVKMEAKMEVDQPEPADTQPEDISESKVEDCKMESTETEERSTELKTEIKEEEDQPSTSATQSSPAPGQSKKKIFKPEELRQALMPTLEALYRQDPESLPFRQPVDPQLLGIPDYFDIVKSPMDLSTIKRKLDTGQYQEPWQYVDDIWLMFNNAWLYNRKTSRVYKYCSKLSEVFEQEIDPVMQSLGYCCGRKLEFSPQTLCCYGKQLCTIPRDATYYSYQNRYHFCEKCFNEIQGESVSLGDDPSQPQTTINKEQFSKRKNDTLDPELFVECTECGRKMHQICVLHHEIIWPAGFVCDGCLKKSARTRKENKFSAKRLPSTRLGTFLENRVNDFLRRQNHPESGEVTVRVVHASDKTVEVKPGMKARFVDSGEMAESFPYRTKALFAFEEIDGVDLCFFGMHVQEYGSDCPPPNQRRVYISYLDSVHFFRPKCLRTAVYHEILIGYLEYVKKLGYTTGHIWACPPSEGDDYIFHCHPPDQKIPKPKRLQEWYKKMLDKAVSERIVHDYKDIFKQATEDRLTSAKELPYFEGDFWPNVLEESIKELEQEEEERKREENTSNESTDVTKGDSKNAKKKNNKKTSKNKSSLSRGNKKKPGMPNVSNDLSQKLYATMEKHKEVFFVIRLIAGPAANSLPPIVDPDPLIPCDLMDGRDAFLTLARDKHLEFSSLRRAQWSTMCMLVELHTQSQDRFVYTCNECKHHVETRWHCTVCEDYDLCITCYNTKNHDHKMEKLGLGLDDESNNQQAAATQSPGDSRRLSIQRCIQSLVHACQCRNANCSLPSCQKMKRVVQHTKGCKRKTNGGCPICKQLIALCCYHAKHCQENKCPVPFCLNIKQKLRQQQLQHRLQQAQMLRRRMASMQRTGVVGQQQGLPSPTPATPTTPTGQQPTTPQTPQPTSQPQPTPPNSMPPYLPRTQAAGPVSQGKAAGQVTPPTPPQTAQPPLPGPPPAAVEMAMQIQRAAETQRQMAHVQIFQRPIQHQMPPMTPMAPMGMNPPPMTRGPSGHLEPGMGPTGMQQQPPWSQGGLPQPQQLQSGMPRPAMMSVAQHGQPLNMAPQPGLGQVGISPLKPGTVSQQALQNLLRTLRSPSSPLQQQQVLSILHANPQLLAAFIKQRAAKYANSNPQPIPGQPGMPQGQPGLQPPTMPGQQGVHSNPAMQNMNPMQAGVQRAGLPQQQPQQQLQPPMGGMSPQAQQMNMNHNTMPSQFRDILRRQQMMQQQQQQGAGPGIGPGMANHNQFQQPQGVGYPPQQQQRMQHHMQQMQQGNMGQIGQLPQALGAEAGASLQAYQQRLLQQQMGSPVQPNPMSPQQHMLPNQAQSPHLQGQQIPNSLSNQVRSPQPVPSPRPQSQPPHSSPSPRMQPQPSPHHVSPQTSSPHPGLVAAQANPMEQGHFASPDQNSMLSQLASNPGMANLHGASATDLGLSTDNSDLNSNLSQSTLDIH
Sequence of CREB-binding protein (Q92793 whole entry, the tested form may be a part): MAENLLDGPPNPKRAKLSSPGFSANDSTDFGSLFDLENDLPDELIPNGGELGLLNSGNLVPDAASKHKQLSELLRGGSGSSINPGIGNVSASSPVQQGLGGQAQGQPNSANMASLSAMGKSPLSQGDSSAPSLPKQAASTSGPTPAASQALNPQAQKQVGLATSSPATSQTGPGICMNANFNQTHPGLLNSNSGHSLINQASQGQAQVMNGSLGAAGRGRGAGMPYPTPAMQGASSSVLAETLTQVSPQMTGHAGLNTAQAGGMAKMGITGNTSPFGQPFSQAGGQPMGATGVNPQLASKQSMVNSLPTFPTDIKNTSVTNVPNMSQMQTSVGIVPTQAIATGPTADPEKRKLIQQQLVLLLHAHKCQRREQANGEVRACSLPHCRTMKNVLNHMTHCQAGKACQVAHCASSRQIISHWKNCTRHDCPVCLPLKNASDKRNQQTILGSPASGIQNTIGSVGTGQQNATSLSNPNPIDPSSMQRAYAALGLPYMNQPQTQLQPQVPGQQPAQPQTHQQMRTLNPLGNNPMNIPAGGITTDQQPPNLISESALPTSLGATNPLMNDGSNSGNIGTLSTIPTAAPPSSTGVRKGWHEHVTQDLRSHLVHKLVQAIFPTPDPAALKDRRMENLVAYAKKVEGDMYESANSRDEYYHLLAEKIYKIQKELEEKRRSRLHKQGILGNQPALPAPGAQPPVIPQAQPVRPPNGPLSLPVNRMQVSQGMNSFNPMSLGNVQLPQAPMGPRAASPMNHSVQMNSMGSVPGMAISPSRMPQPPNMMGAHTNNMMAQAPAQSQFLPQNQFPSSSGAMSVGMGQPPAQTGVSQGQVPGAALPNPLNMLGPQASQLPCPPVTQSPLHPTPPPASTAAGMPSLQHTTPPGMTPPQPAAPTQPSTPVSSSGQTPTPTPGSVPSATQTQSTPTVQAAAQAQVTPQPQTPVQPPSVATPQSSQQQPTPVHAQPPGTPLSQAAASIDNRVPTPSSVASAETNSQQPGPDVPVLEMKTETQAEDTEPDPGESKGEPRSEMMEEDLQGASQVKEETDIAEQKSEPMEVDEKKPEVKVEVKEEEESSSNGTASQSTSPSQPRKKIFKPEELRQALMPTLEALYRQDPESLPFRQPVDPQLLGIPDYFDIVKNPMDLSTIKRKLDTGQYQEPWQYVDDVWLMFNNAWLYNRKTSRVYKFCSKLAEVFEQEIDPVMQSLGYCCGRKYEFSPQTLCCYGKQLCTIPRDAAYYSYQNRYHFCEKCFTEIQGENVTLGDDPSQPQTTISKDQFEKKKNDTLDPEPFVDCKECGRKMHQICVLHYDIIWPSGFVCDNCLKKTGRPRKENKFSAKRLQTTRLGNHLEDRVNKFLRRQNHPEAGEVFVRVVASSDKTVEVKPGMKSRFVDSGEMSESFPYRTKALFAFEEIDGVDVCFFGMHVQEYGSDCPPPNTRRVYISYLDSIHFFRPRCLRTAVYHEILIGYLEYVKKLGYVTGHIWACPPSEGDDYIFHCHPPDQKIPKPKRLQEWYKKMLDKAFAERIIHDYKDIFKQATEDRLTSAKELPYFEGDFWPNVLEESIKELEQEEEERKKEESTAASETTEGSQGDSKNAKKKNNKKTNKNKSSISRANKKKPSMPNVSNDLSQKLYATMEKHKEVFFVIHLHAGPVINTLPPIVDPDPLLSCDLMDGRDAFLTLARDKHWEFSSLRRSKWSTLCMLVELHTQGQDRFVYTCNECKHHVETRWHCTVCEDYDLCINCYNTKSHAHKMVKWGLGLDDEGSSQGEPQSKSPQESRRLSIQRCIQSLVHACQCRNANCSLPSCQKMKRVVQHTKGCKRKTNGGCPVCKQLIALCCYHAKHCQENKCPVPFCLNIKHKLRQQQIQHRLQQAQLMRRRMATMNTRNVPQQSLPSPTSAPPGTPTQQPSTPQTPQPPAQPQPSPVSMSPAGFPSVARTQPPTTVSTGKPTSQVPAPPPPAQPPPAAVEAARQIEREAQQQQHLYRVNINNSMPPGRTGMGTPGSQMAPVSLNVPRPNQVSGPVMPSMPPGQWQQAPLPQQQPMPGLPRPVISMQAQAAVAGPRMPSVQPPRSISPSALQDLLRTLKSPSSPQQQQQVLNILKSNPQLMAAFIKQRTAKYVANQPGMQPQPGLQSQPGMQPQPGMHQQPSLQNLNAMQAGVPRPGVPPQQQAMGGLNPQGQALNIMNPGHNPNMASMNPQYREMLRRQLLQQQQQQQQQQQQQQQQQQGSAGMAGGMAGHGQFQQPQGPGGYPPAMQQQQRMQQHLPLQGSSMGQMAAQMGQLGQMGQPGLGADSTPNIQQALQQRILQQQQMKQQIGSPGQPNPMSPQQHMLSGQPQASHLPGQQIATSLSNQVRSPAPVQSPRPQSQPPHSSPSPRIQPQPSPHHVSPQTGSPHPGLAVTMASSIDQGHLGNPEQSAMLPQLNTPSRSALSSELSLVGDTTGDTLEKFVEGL

| Structure (SMILES) | pIC50 [1] | inhibition [4] | further results |
| --- | --- | --- | --- |
| NCc1ccc(-c2ncc(OCC3CCNCC3)nc2-c2ccc(CN)cc2)cc1 | 5.55 |  | inhibition (Kasumi 1 [2]): Dde; inhibition (Kasumi 1 [3]): Dde |
| OCc1ccc(-c2ncc(OCC3CCNCC3)nc2-c2ccc(CO)cc2)cc1 | 5.00 | 48.2% |  |
| Brc1ccc(-c2ncc(OCC3CCNCC3)nc2-c2ccc(Br)c(Br)c2)cc1Br |  | 50% |  |
| NCCCOc1cnc(-c2ccc(Br)cc2)c(-c2ccc(Br)cc2)n1 | < 5.00 |  | pEC50 (MV4-11): < 4.70; pEC50 (MOLM-13 [5]): < 4.70; pEC50 [6]: < 4.70; pEC50 (PANC-1): < 4.70; pEC50 (MDA-MB-231 [7]): < 4.70; pEC50 (PC-3 [8]): < 4.70; pEC50 (MCF7): < 4.70; pEC50 (LNCaP [9]): < 4.70; pEC50 (RPMI-8226 [10]): < 4.70 |
| CNC(=O)Nc1ccc2c(c1)CC[C@@]21OC(=O)N(CC(=O)N(Cc2ccc(F)cc2)[C@@H](C)C(F)(F)F)C1=O (single isomer, unassigned) [A-485] |  |  | pEC50 (MOLM-13 [11]): 6.46; pEC50 (LNCaP [12]): 6.59; pEC50 (RPMI-8226 [13]): 6.80; pEC50 (MDA-MB-231 [14]): < 5.00; pEC50 (PC-3 [15]): 5.68 |
| COc1ccc(-c2ncc(OCC3CCNCC3)nc2-c2ccc(OC)cc2)cc1 | < 5.00 | 38% |  |
| CC(=O)NCCOc1cnc(-c2ccc(Br)cc2)c(-c2ccc(Br)cc2)n1 | < 5.00 | 0% |  |
| CCc1ccc(-c2ncc(OCC3CCNCC3)nc2-c2ccc(CC)cc2)cc1 | 5.00 | 55% |  |
| Fc1cc(-c2ncc(OCC3CCNCC3)nc2-c2ccc(Br)c(F)c2)ccc1Br | 4.93 |  |  |
| N#Cc1ccc(-c2ncc(OCC3CCNCC3)nc2-c2ccc(Br)cc2)cc1 | < 5.00 | 0% |  |
| Brc1cccc(-c2ncc(OCC3CCNCC3)nc2-c2cccc(Br)c2)c1 | 5.00 |  |  |
| NCCOc1cnc(-c2ccc(Br)cc2)c(-c2ccc(Br)cc2)n1 | < 5.00 | 5.4% |  |
| c1ccc(-c2cc(OCC3CCNCC3)cnc2-c2ccccc2)cc1 | 4.33 |  |  |
| NCCCCOc1cnc(-c2ccc(Br)cc2)c(-c2ccc(Br)cc2)n1 | < 5.00 |  |  |
| CNCCCCOc1cnc(-c2ccc(Br)cc2)c(-c2ccc(Br)cc2)n1 | < 5.00 |  |  |
| Ic1ccc(-c2ncc(OCC3CCNCC3)nc2-c2ccc(I)cc2)cc1 | 5.11 |  |  |

| Structure (SMILES) | pIC50 [1] | inhibition [4] | further results |
| --- | --- | --- | --- |
| FC(F)(F)c1ccc(-c2ncc(OCC3CCNCC3)nc2-c2ccc(C(F)(F)F)cc2)cc1 | < 5.00 | 34% |  |
| Clc1ccc(-c2ncc(OCC3CCNCC3)nc2-c2ccc(Cl)cc2)cc1 | < 5.00 |  |  |
| CN(C)CCCOc1cnc(-c2ccc(Br)cc2)c(-c2ccc(Br)cc2)n1 | < 5.00 | 4.8% |  |
| c1ccc(-c2ccc(-c3ncc(OCC4CCNCC4)nc3-c3ccc(-c4ccccn4)cc3)cc2)nc1 | < 5.00 | 37% |  |
| N#Cc1ccc(-c2nc(OCC3CCNCC3)cnc2-c2ccc(Br)cc2)cc1 | < 5.00 | 21% |  |
| Brc1ccc(-c2ncc(OCC3CCNCC3)nc2-c2ccc(Br)cc2)cc1 | 5.24 | 72.5% | pIC50 [16]: 4.57 |
| N#Cc1ccc(-c2ncc(OCC3CCNCC3)nc2-c2ccc(C#N)cc2)cc1 | < 5.00 | 0% |  |
| CNCCOc1cnc(-c2ccc(Br)cc2)c(-c2ccc(Br)cc2)n1 | < 5.00 | 19.6% |  |
| CC(C)(C)c1ccc(-c2ncc(OCC3CCNCC3)nc2-c2ccc(C(C)(C)C)cc2)cc1 | 4.75 |  |  |
| O=C(O)c1cnc(-c2ccc(Br)cc2)c(-c2ccc(Br)cc2)n1 | < 5.00 | 30% |  |
| CN(C)Cc1ccc(-c2ncc(OCC3CCNCC3)nc2-c2ccc(CN(C)C)cc2)cc1 | < 5.00 |  |  |
| c1cc(-c2ccc(-c3ncc(OCC4CCNCC4)nc3-c3ccc(-c4ccncc4)cc3)cc2)ccn1 | < 5.00 | 39% |  |
| c1cc(-c2ccc(-c3ncc(OCC4CCNCC4)nc3-c3ccc(-c4ccoc4)cc3)cc2)co1 | 5.85 |  | inhibition (Kasumi 1 [17]): Dde; pIC50 (CREB-binding protein): 5.66; inhibition (Kasumi 1 [18]): Active; pEC50 (MV4-11): 5.06; pEC50 (MOLM-13 [5]): 5.44; pIC50 [19]: < 4.00; inhibition (Kasumi 1 [20]): Active; pEC50 [6]: 5.37; pEC50 (PANC-1): 5.92; pEC50 (MCF7): 5.28; pIC50 [16]: 5.14; pIC50 [21]: < 4.00; pEC50 (RPMI-8226 [10]): 5.19 |
| Brc1ccc(-c2ncc(OCC3CCNC3)nc2-c2ccc(Br)cc2)cc1 (stereo unspecified) | < 5.00 |  |  |
| Nc1ccc(-c2ccc(-c3ncc(OCC4CCNCC4)nc3-c3ccc(-c4ccc(N)cc4)cc3)cc2)cc1 | 5.64 |  |  |
| Cc1ccc(-c2ncc(OCC3CCNCC3)cc2-c2ccc(CO)cc2)cc1 | 4.20 |  |  |
